The text below walks through data of ChEMBL document CHEMBL4321823, “Benzyl Phenylsemicarbazides: A Chemistry-Driven Approach Leading to G Protein-Biased Dopamine D4 Receptor Agonists with High Subtype Selectivity” (J Med Chem, 2019).

The structures appear in SMILES notation. The source made the active and inactive calls. The rule behind the calls is not given here.

Assay [1] concerns the target T1, D(2) dopamine receptor (Homo sapiens, UniProt P14416). As to the kind of experiment: Displacement of [3H] Spiperone from human D2L receptor expressed in CHO cells by competitive radioligand binding assay. It is filed as cell-based.
Assay [2] deals with T1, D(2) dopamine receptor. As to the kind of experiment: Displacement of [3H] Spiperone from human D2S receptor expressed in CHO cells by competitive radioligand binding assay. The format is cell-based. Background: In a radioligand displacement assay an active substance lowers the binding of a labelled ligand.
Assay [3] deals with D(3) dopamine receptor (Homo sapiens, UniProt P35462). As to the kind of experiment: Displacement of [3H] Spiperone from human D3 receptor expressed in CHO cells by competitive radioligand binding assay. It is filed as cell-based.
Assay [4] is filed under the species Homo sapiens. As to the kind of experiment: Selectivity index, ratio of Ki for displacement of [3H] Spiperone from human D3 receptor expressed in CHO cells to Ki for displacement of [3H] Spiperone from human D4.4 receptor expressed in CHO cells. It is filed as cell-based. In a few lines: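 Competition binding against [3H]spiperone on membranes of CHO cells stably expressing cloned human D2L, D2S, D3 or D4.4 receptors. Ki from monophasic curve fits; mean ± SEM of three to seven experiments, each in triplicate. Selectivity calculated as Ki(D2L, D2S or D3) divided by Ki(D4.4).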

In assay [5] the target is D(1A) dopamine receptor (Homo sapiens, UniProt P21728). Briefly: Displacement of [3H] SCH23390 from D1 receptor (unknown origin).
Assay [6] concerns the target D(1B) dopamine receptor (Homo sapiens, UniProt P21918). Briefly: Displacement of [3H] SCH23390 from D5 receptor (unknown origin).
In assay [7] the target is T2, Alpha-1A adrenergic receptor (Homo sapiens, UniProt P35348).
T2 sequence (P35348 whole entry): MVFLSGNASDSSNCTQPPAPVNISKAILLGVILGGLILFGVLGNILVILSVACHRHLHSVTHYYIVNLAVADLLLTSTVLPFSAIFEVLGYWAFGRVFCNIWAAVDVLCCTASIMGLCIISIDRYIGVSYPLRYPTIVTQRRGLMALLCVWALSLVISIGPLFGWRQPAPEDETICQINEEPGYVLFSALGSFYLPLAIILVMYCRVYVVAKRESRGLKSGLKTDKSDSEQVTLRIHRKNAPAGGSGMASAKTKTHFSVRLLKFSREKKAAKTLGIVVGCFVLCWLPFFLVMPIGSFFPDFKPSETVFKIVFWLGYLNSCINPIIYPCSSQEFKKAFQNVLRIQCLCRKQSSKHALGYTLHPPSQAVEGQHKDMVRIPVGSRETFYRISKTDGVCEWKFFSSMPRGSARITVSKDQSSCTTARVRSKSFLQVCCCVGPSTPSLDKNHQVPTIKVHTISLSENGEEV
Briefly: Displacement of [3H] prazosin from alpha1A adrenergic receptor (unknown origin).

In assay [8] the target is T3, Alpha-2A adrenergic receptor (Homo sapiens, UniProt P08913).
T3 sequence (P08913 whole entry): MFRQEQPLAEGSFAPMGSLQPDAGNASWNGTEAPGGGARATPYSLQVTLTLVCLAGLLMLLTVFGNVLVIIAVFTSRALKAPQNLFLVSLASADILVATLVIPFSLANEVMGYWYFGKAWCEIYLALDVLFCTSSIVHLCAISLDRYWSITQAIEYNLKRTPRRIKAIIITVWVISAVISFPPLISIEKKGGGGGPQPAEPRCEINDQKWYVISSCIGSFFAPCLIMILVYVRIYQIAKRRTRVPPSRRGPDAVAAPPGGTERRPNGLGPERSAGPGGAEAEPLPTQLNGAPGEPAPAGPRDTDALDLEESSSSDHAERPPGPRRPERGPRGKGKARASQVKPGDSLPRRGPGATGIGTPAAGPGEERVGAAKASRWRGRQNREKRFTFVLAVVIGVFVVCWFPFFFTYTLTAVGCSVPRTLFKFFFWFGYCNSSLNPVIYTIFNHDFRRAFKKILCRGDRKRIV
Briefly: Displacement of [3H] RX821002 from alpha2A adrenergic receptor (unknown origin).

Assay [9] has as its target Delta-type opioid receptor (Homo sapiens, UniProt P41143). As to the kind of experiment: Displacement of [3H] diprenorphine from delta opioid receptor (unknown origin).
Assay [10] addresses T4, Muscarinic acetylcholine receptor M1 (Homo sapiens, UniProt P11229).
T4 sequence (P11229 whole entry): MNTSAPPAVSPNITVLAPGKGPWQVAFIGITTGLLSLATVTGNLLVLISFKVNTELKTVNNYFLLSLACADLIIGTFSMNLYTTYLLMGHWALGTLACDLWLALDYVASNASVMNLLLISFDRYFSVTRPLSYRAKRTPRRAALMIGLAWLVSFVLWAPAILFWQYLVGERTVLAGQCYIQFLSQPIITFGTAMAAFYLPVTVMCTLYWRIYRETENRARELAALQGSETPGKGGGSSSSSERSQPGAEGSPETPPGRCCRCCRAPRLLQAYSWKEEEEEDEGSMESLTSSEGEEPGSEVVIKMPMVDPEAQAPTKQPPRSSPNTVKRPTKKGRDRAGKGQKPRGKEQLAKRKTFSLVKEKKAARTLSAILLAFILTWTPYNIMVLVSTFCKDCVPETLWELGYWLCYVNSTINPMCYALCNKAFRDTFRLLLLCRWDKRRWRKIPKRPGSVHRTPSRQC
As to the kind of experiment: Displacement of [3H] NMS from muscarinic M1 receptor (unknown origin). In a few lines:
(§1)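 Radioligand competition binding; Ki given as mean ± SD from two individual experiments, each run in triplicate.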

For assay [11], the target named is Muscarinic acetylcholine receptor M3 (Homo sapiens, UniProt P20309). As to the kind of experiment: Displacement of [3H] NMS from muscarinic M3 receptor (unknown origin). In a few lines:
as §1

Assay [12] concerns the target 5-hydroxytryptamine receptor 2A (Homo sapiens, UniProt P28223). Briefly: Displacement of [3H] Ketanserin from 5HT2A receptor (unknown origin).
Assay [13] is filed under the species Homo sapiens. As to the kind of experiment: Selectivity index, ratio of Ki for displacement of [3H] prazosin from alpha1A adrenergic receptor to Ki for displacement of [3H] Spiperone from human D4.4 receptor expressed in CHO cells. The format is cell-based.
Assay [14] addresses T5, D(4) dopamine receptor (Homo sapiens, UniProt P21917).
T5 sequence (P21917 whole entry): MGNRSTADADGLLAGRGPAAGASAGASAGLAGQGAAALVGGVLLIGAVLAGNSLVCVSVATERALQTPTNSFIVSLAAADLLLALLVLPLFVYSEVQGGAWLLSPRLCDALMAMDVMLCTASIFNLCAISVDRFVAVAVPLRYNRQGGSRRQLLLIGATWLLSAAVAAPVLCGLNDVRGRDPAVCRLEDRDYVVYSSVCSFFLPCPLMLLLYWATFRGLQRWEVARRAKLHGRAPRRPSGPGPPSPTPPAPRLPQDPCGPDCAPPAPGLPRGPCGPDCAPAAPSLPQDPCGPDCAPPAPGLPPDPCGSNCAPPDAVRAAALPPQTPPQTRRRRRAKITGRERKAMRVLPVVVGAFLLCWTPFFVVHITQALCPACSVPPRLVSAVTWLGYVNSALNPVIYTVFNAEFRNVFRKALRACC
Briefly: Agonist activity at human D4 receptor expressed in HEK293T cells co-expressing G-alphaqi assessed as accumulation of inositol monophosphate using d2-labelled IP1 conjugate incubated for 90 mins by HTRF assay. It is filed as functional, cell-based.

The target in assay [15] is T6, Alpha-1A adrenergic receptor (Homo sapiens) (UniProt P35348).
T6 sequence (whole entry): T2 sequence (P35348 whole entry)
As to the kind of experiment: Antagonist activity at human alpha1A adrenergic receptor expressed in HEK293T cells assessed as accumulation of inositol monophosphate using d2-labelled IP1 conjugate incubated for 60 mins by HTRF assay. The format is functional, cell-based. (In TR-FRET formats the signal depends on donor and acceptor labels being close together.)

T1 sequence (P14416 whole entry): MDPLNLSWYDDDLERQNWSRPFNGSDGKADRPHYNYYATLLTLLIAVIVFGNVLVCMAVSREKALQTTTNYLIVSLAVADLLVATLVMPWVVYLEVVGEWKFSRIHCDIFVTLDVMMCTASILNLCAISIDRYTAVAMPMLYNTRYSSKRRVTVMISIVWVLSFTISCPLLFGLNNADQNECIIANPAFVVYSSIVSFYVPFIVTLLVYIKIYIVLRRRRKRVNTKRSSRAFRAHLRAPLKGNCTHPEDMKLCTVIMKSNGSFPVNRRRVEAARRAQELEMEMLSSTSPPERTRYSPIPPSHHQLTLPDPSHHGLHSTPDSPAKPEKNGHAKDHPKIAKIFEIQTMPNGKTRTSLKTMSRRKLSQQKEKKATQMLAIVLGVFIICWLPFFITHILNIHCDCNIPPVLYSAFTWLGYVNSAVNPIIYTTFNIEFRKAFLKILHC
D(3) dopamine receptor, sequence (P35462 whole entry): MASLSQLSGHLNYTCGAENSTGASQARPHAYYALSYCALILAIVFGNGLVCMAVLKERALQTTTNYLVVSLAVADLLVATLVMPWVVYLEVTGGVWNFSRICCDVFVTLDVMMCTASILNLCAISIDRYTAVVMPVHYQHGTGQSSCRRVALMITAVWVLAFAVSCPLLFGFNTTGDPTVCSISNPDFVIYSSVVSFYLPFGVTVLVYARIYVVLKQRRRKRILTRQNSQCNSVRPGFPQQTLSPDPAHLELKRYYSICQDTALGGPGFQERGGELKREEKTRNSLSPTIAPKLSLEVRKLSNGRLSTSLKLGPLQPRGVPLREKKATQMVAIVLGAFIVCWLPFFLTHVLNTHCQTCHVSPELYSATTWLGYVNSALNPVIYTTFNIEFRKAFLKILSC
Delta-type opioid receptor, sequence (P41143 whole entry): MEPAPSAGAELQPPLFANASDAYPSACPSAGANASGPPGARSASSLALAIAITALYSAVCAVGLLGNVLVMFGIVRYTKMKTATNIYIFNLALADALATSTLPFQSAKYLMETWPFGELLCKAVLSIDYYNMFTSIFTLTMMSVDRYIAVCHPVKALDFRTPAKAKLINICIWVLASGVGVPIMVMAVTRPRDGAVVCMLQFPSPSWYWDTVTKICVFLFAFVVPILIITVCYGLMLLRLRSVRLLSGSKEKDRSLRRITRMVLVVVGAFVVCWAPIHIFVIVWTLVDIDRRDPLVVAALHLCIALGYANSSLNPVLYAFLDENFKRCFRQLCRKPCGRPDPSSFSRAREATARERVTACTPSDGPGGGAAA
Muscarinic acetylcholine receptor M3, sequence (P20309 whole entry): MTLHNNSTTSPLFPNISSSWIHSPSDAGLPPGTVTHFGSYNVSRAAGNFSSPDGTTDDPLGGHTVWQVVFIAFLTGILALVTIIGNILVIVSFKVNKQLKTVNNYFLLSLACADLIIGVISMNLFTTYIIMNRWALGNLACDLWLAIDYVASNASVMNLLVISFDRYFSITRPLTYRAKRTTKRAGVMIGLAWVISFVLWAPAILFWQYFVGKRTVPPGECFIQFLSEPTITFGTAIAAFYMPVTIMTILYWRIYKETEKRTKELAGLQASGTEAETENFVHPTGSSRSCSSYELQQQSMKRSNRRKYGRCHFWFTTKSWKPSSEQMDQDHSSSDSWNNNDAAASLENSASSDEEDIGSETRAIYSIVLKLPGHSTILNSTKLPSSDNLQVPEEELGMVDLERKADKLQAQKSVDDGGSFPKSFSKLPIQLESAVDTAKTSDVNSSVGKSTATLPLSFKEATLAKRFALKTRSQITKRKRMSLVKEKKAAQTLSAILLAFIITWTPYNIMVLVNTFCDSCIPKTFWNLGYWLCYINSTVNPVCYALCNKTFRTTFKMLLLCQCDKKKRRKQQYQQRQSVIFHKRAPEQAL
D(1B) dopamine receptor, sequence (P21918 whole entry): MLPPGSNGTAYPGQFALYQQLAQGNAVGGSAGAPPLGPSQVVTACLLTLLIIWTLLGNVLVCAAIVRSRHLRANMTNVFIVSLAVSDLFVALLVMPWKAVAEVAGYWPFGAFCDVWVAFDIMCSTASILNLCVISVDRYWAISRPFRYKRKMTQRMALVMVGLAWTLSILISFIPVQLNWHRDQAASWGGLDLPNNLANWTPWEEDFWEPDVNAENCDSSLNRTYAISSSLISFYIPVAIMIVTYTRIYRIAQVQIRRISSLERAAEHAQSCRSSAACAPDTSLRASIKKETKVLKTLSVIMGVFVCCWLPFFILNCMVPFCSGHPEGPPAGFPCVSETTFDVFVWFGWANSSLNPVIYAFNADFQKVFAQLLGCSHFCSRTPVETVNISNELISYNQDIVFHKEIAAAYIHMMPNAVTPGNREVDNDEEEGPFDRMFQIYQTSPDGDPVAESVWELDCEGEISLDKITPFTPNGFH
D(1A) dopamine receptor, sequence (P21728 whole entry): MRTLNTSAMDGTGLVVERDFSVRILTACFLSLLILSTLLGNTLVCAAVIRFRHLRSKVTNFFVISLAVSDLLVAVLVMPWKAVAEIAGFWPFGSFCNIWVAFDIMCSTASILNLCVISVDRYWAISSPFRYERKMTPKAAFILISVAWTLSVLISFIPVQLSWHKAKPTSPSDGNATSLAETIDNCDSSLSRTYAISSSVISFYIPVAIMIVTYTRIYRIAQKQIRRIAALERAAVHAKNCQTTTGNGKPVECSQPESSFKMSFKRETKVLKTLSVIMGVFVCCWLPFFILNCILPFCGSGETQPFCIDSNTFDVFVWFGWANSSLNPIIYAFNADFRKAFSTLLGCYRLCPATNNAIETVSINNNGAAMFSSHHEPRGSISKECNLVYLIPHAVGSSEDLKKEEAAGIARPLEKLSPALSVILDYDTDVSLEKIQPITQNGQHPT
5-hydroxytryptamine receptor 2A, sequence (P28223 whole entry): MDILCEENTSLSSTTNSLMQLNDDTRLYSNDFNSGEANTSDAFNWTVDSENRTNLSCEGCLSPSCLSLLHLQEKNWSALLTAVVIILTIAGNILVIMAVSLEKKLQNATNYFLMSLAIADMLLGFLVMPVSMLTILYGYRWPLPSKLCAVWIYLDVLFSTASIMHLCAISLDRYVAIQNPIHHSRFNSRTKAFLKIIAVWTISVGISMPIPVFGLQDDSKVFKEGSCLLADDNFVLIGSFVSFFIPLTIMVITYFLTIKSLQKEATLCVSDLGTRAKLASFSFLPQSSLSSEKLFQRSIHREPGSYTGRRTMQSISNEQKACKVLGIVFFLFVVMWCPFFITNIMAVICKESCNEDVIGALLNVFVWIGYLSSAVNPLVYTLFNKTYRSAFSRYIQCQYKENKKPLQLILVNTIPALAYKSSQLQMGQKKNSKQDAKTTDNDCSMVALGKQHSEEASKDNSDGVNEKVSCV

With `COc1ccccc1N1CCN(CCCNC(=O)NN(Cc2ccc(F)cc2)c2ccccc2)CC1`, the Ki (usually a dissociation constant, usually derived from enzyme kinetics or from competition with a known ligand) came out at 140 nM in [1]; 110 nM in [2]; 310 nM in assay [3]; 360 nM in assay [5]; 1000 nM in [6]; 1.6 nM in assay [7]. The Ki in [8] came to 860 nM; in [9] it was 19000 nM; in [10], 15000 nM; in [11] it was 37000 nM; in assay [12], 130 nM. Moreover, the results for the Ratio Ki in [4] and in assay [13] were 560 and 2.9, respectively. Further, the concentration for a half-maximal effect (EC50) (in general, the concentration at which the effect is half-maximal) in [14] is 41 nM. For the same molecule, in [15], the result was inactive.
